Like-named read-outs stand apart in the source and are kept apart here. Blank lines part the entries; values can stand above or below the molecule they belong to. Non-standard residues stand in square brackets, D forms with d. Residues, ends and D or L forms follow the SMILES beside them. Sar = CNCC(=O)O
Experiments:
[1] = tested on: SKPT cells; test: Effect of potential inhibitors on basolateral uptake of carnosine; format: in vitro ADME, rat; conditions: inhibitor 1 mM; 15-min uptake, basolateral pH 7.4
Procedure, shortened: (§1)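 Measured 15-min uptake at 37°C of [3H]substrate (with [14C]mannitol correction) from the apical or basolateral side, co-incubated with or without test compounds (PEPT2 and PHT1 substrates, unlabelled substrate, a cephalosporin). Apical buffer was pH 6.0 and basolateral pH 7.4. Test compounds were 1 mM for basolateral uptake. Results were compared with control by ANOVA and Dunnett's test. n=3–6.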

[2] = molecular target: T1, PEPT2 (Rattus norvegicus, UniProt Q63424); conditions: read-out: Km, PEPT2-mediated uptake; rat neonatal astrocytes; cited from earlier work
T1 sequence (Q63424 1-729): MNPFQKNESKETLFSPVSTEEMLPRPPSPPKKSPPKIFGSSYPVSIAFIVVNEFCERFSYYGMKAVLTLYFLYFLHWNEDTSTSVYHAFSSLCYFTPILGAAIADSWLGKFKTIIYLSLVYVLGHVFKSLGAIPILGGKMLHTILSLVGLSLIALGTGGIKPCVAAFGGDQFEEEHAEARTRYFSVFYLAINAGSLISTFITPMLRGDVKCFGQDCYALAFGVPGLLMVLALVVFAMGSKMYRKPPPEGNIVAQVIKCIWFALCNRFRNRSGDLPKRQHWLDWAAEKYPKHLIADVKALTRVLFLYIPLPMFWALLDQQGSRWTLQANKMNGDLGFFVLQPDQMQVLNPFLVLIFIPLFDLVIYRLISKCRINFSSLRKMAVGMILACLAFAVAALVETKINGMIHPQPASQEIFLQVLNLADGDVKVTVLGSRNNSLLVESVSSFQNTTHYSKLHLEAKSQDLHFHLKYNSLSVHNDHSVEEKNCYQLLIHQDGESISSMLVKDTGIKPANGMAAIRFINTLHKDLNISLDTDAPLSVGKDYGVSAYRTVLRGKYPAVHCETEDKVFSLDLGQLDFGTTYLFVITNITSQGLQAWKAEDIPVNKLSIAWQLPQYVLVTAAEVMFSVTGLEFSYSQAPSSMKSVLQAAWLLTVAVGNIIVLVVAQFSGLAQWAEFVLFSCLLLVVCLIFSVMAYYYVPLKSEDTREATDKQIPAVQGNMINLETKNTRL

[3] = pKa and fractional ionization of carnosine; format: physicochemical
[4] = Carnosine transepithelial transport across SKPT cell monolayers; format: in vitro ADME, rat; conditions: rat, basolateral-to-apical transcellular flux relative to apical-to-basolateral flux, 10 µM carnosine
Procedure, shortened: (§2)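 Filter-grown SKPT monolayers with apical pH 6.0 (MES/Tris) and basolateral pH 7.4 (HEPES/Tris) buffers at 37°C. 10 µM [3H]substrate with [14C]mannitol was placed in the apical or basolateral donor side. Receiver aliquots were taken over time for scintillation counting. Paracellular flux was corrected with mannitol, and clearances were obtained from flux relative to the 10 µM donor concentration. n=3–5.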

[5] = tested on: SKPT cells; test: as above; format: in vitro ADME, rat; conditions: 10 µM in donor compartment, slope of transport vs time
Procedure, shortened: as §2

[6] = tested on: SKPT cells; test: Cellular compartment model: influx and efflux clearances of carnosine; format: in vitro ADME, rat
Procedure, shortened: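 A three-compartment (apical, cellular, basolateral) mass-balance model gave influx and efflux clearances (µl/min/mg protein). Transepithelial clearances came from 10 µM donor flux experiments. Each influx clearance equals the transcellular clearance divided by the steady-state fraction effluxed to the opposite compartment. These fractions came from efflux studies after 2 h apical loading.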

[7] = tested on: rat choroid plexus primary cell cultures; conditions: cited from earlier work
[8] = tested on: SKPT cells; test: Carnosine intracellular accumulation; format: in vitro ADME, rat
Procedure, shortened: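 Rat kidney proximal tubule cells (SV40-transformed) grown on collagen-coated filter inserts and used 4 days after seeding, with no antibiotics for the final 24 h and monolayer resistance checked. Cells were preincubated 10 min at 37°C with apical pH 6.0 and basolateral pH 7.4 buffer. 10 µM [3H]substrate plus [14C]mannitol was added to one side, 37°C timed incubations. Cells washed with ice-cold buffer, solubilised (NaOH/SDS), counted. Values normalised to protein and mannitol-corrected. Concentration ratio used intracellular volume from 3-O-methyl-D-glucose uptake (1–10 mM, 300 min, phloridzin). n=3–5.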

[9] = tested on: SKPT cells; test: Proton; format: in vitro ADME, rat; conditions: 15-min uptake, 10 µM, donor pH 5.5 to 7.4, basolateral pH 7.4
Procedure, shortened: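 The donor-side pH was varied from 5.5 to 7.4 while the opposite side was held at pH 7.4 (apical uptake) or pH 6.0 (basolateral uptake). Uptake of 10 µM [3H]substrate was measured over 15 min at 37°C. Values were compared with pH 7.4 by ANOVA and Dunnett's test. n=3–6.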

[10] = molecular target: T1, PEPT2; test: Concentration-dependent apical uptake of carnosine; format: in vitro ADME; conditions: 1–500 µM carnosine, 15-min uptake, pH 6.0
[11] = molecular target: T1, PEPT2; conditions: read-out: Km, PEPT2-mediated uptake; rat choroid plexus whole tissue; cited from earlier work
[12] = tested on: basolateral transporter; test: Concentration-dependent basolateral uptake of carnosine; format: in vitro ADME, rat
[13] = tested on: SKPT cells; test: Effect of potential inhibitors on apical uptake of carnosine; format: in vitro ADME, rat; conditions: 15-min uptake, apical pH 6.0; for reduction of apical uptake of carnosine: inhibitor 1 and 2 mM
Procedure, shortened: as §1

[14] = tested on: SKPT cells; test: Substrate stability studies in SKPT compartments; format: in vitro ADME, rat
Procedure, shortened: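 10 µM [3H]substrate applied apically or basolaterally (apical pH 6.0, basolateral pH 7.4) for 5–300 min at 37°C. Donor and receiver media were collected. Cells were washed, sonicated in water, extracted with an equal volume of acetonitrile, and centrifuged at 14,000 g for 10 min at 4°C. Reversed-phase C18 HPLC used isocratic 0.1 M NaH2PO4/0.075% heptafluorobutyric acid at 1 ml/min. Stability was taken from recovery and histidine appearance. n=3.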

[15] = tested on: SKPT cells; test: Efflux studies after 2 hr apical preloading of SKPT monolayers; format: in vitro ADME, rat
Procedure, shortened: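 Monolayers loaded apically with 10 µM [3H]substrate and [14C]mannitol for 2 h at 37°C, then washed four times with ice-cold buffer. Substrate-free buffer was added to both sides (apical pH 6.0, basolateral pH 7.4) at 37°C. Apical (100 µl) and basolateral (300 µl) samples were taken at set times and replaced. Radioactivity is expressed as percent of cell content after loading. n=3–5.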

[16] = tested on: SKPT cells; conditions: cited from earlier work
[17] = substrate: NCCC(=O)N[C@@H](Cc1cnc[nH]1)C(=O)O; test: Concentration-dependent apical uptake of carnosine; format: in vitro ADME, rat; conditions: other: 1–500 µM carnosine, 15-min uptake, pH 6.0, 37.0 °C
[18] = at 60 min, after 2 hr apical preloading with 10 µM
[19] = single exponential fit of efflux-time profile

Molecule: CC1=C(C(=O)O)N2C(=O)[C@@H](NC(=O)[C@H](N)c3ccc(O)cc3)[C@H]2SC1 [cefadroxil]
- reduction of basolateral uptake of carnosine [1]: 90–99%

- ionized (NH3+) at pH 5.5 ([3]; pH 5.5): 95%
- ionized (NH3+) at pH 6.5 ([3]; pH 6.5): 65%
- ionized (NH3+) at pH 7.4 ([3]; pH 7.4): 15–20%
- efflux ratio at 10 µM [4]: ~2
- A-to-B transepithelial rate [5]: 1.99 pmol/min/mg protein
- B-to-A transepithelial rate [5]: 3.74 pmol/min/mg protein
- CLBC/CLCA ratio [6]: 0.8
- CLBC/CLCB ratio [6]: 32
- CLCB/CLAC ratio [6]: 0.004
- time over which uptake was linear, apical surface ([8]; 10 µM carnosine): 60 min
- time over which uptake was linear, basolateral surface ([8]; 10 µM carnosine): 30 min
- basolateral uptake plateau value ([8]; 10 µM carnosine introduced from basolateral compartment): 15 pmol/mg protein
- apical uptake plateau value ([8]; 10 µM carnosine, at 180–300 min): approximately 220 pmol/mg protein
- intracellular to extracellular concentration ratio, basolateral introduction ([8]; 10 µM extracellular): 0.8
- intracellular to extracellular concentration ratio, apical introduction ([8]; 10 µM extracellular, intracellular volume 2.0 µl/mg protein): 11
- pH of maximal apical uptake [9]: 6.5
- Vmax, apical membrane uptake [10]: 659±27 pmol/mg/15min
- stability in donor compartment ([14]; apical or basolateral donor side, up to 300 min of incubation): remained intact
- intact in intracellular compartment at 60 min ([14]; intracellular compartment, 60 min): about 87%
- intact in intracellular compartment at 300 min ([14]; intracellular compartment, 300 min): 81%
- intact in intracellular compartment, first 15 min ([14]; intracellular compartment, first 15 min of incubation): > 94%
- cell-to-apical efflux relative to cell-to-basolateral efflux ([15]; SKPT cells): about 10 times
- carnosine effluxed from cell to apical compartment [15, 18]: about 40%
- carnosine effluxed from cell to basolateral compartment [15, 18]: about 4%
- fefflux.A (fraction effluxed to apical compartment at steady state) ([15]; single exponential fit): 0.66
- fefflux.B (fraction effluxed to basolateral compartment at steady state) ([15]; single exponential fit): 0.047
- carnosine effluxed from cellular to apical compartment at steady state [15, 19]: 66%
- carnosine effluxed to basolateral compartment at steady state [15, 19]: 4.7%
Molecule: NCCC(=O)N[C@@H](Cc1cnc[nH]1)C(=O)O [carnosine, β-alanyl-L-histidine]
- Km [2]: 43 µM
- apical efflux relative to basolateral efflux [7]: about 4 times
- intracellular to extracellular concentration ratio [7]: approximately 135
- Km [11]: 39 µM
- Vmax, basolateral membrane uptake ([12]; 1–500 µM carnosine, 15-min uptake, pH 7.4): 27.4±1.3 pmol/mg/15min
- lower affinity of basolateral transporter compared to apical transporter ([12]; Km comparison): 2 fold
- lower capacity of basolateral transporter compared to apical transporter ([12]; Vmax comparison): 24 fold
- reduction of basolateral uptake of carnosine [1]: 90–99%
- reduction of apical uptake of carnosine [13]: 96%

Molecule: CN(CC(=O)O)C(=O)CN [GlySar, glycylsarcosine] (H-Gly-[Sar]-OH)
- apical uptake relative to basolateral uptake ([16]; ref 37): about 5 ×
- apical uptake relative to basolateral uptake ([16]; ref 38): about 3.5 ×
- apical-to-basolateral transepithelial flux higher than reverse flux ([16]; ref 38): 28%
- reduction of basolateral uptake of carnosine [1]: 90–99%
- reduction of apical uptake of carnosine [13]: 90%

Molecule: N[C@@H](Cc1c[nH]cn1)C(=O)O [histidine, L-histidine]
- effect on basolateral uptake of carnosine [1]: unaffected
- effect on apical uptake of carnosine ([13]; inhibitor 1, 2 and 5 mM): unaffected

B1: PEPT2 (Rattus norvegicus) (protein)
chain: MNPFQKNESKETLFSPVSTEEMLPRPPSPPKKSPPKIFGSSYPVSIAFIVVNEFCERFSYYGMKAVLTLYFLYFLHWNEDTSTSVYHAFSSLCYFTPILGAAIADSWLGKFKTIIYLSLVYVLGHVFKSLGAIPILGGKMLHTILSLVGLSLIALGTGGIKPCVAAFGGDQFEEEHAEARTRYFSVFYLAINAGSLISTFITPMLRGDVKCFGQDCYALAFGVPGLLMVLALVVFAMGSKMYRKPPPEGNIVAQVIKCIWFALCNRFRNRSGDLPKRQHWLDWAAEKYPKHLIADVKALTRVLFLYIPLPMFWALLDQQGSRWTLQANKMNGDLGFFVLQPDQMQVLNPFLVLIFIPLFDLVIYRLISKCRINFSSLRKMAVGMILACLAFAVAALVETKINGMIHPQPASQEIFLQVLNLADGDVKVTVLGSRNNSLLVESVSSFQNTTHYSKLHLEAKSQDLHFHLKYNSLSVHNDHSVEEKNCYQLLIHQDGESISSMLVKDTGIKPANGMAAIRFINTLHKDLNISLDTDAPLSVGKDYGVSAYRTVLRGKYPAVHCETEDKVFSLDLGQLDFGTTYLFVITNITSQGLQAWKAEDIPVNKLSIAWQLPQYVLVTAAEVMFSVTGLEFSYSQAPSSMKSVLQAAWLLTVAVGNIIVLVVAQFSGLAQWAEFVLFSCLLLVVCLIFSVMAYYYVPLKSEDTREATDKQIPAVQGNMINLETKNTRL
- Km [17]: 49 ± 8 µM
